Test [1] concerns Staphylococcus aureus. Nature of the test: Antibacterial activity against methicillin-resistant Staphylococcus aureus N315 after 24 hrs by two-fold serial dilution assay. It counts as functional.
The next test has as its system Bacillus subtilis. Briefly: Antibacterial activity against Bacillus subtilis after 24 hrs by two-fold serial dilution assay. It counts as functional. The gist of the method:
(§1)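 Twofold serial broth dilution following NCCLS guidance, with Chloromycin, Norfloxacin and Fluconazole as positive controls. MIC in μM is the lowest concentration giving complete inhibition of visible bacterial or fungal growth.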

Another test has as its system Micrococcus luteus. Briefly: Antibacterial activity against Micrococcus luteus ATCC 4698 after 24 hrs by two-fold serial dilution assay. It counts as functional, NCTC 2665. Summed up: as §1
Test [2] deals with Staphylococcus aureus. Nature of the test: Antibacterial activity against Staphylococcus aureus ATCC 25923 after 24 hrs by two-fold serial dilution assay. It counts as functional. Summed up:
as §1

Test [3] relates to Escherichia coli. Nature of the test: Antibacterial activity against Escherichia coli JM109 after 24 hrs by two-fold serial dilution assay. It counts as functional. Summed up:
as §1

In test [4] the test system is Escherichia coli. Nature of the test: Antibacterial activity against Escherichia coli DH52 after 24 hrs by two-fold serial dilution assay. It counts as functional. The gist of the method: as §1
Another test relates to Shigella dysenteriae. Briefly: Antibacterial activity against Shigella dysenteriae after 24 hrs by two-fold serial dilution assay. It is filed as functional.
A further test concerns Pseudomonas aeruginosa. Nature of the test: Antibacterial activity against Pseudomonas aeruginosa after 24 hrs by two-fold serial dilution assay. It counts as functional. Summed up:
as §1

The subject of the next test is Proteus vulgaris. Nature of the test: Antibacterial activity against Bacillus proteus ATCC 13315 after 24 hrs by two-fold serial dilution assay. It counts as functional. Summed up: as §1
A further test concerns Pichia norvegensis. Nature of the test: Antifungal activity against Candida mycoderma after 24 hrs by two-fold serial dilution assay. It counts as functional. Summed up:
as §1

The next test deals with Cyberlindnera jadinii. Nature of the test: Antifungal activity against Candida utilis after 24 hrs by two-fold serial dilution assay. It counts as functional. The gist of the method: as §1
A further test deals with Saccharomyces cerevisiae. Briefly: Antifungal activity against Saccharomyces cerevisiae after 24 hrs by two-fold serial dilution assay. It is filed as functional. Summed up:
as §1

The next test relates to Aspergillus flavus. Briefly: Antifungal activity against Aspergillus flavus after 24 hrs by two-fold serial dilution assay. It is filed as functional. The gist of the method:
as §1

Another test relates to Candida albicans. Briefly: Antifungal activity against Candida albicans ATCC 76615 after 24 hrs by two-fold serial dilution assay. It is filed as functional. Summed up: as §1
The next test deals with Salmonella typhi. Briefly: Antibacterial activity against Bacillus typhi after 24 hrs by two-fold serial dilution assay. It is filed as functional, Salmonella enterica subsp. enterica serovar Typhi.
The mark [5] stands for this setting: Staphylococcus aureus, ATCC 25923, 24 h, read-out: MIC.
Setting [6] is: Shigella dysenteriae, 24 h, read-out: MIC.
[7] abbreviates: Pichia norvegensis, 24 h, read-out: MIC.
Where [8] appears, read: Saccharomyces cerevisiae, 24 h, read-out: MIC.
Where [9] appears, read: Candida albicans, ATCC 76615, 24 h, read-out: MIC.
[10] abbreviates: Staphylococcus aureus, N315, 24 h, read-out: MIC.
Where [11] appears, read: Bacillus subtilis, 24 h, read-out: MIC.
[12] abbreviates: Escherichia coli, JM109, 24 h, read-out: MIC.
Setting [13] is: Pseudomonas aeruginosa, 24 h, read-out: MIC.
[14] abbreviates: Escherichia coli, DH52, 24 h, read-out: MIC.

Values after ≈ are worked out from the molar mass of the structure shown.

On to `COc1cc(-c2nc3ccccc3n2Cc2cccc(F)c2)c2c(c1O)CN1CCc3cc4c(cc3C1C2)OCO4` (stereo unspecified), for which the MIC – broadly, the least concentration at which growth counts as inhibited – was found to be 12.2 µM (≈ 6.71 µg/mL) in the test with Staphylococcus aureus [1]; 19.4 µM (≈ 10.7 µg/mL) in the test on Bacillus subtilis; 19.4 µM (≈ 10.7 µg/mL) against Micrococcus luteus; 48.5 µM (≈ 26.7 µg/mL) in the test on Staphylococcus aureus [2] (setting [5]); 29.1 µM (≈ 16 µg/mL) in the test with Escherichia coli [3]; 38.8 µM (≈ 21.3 µg/mL) in the test with Escherichia coli [4]. Besides, the MIC is 116 µM (≈ 64 µg/mL) in the test on Shigella dysenteriae (setting [6]); 48.5 µM (≈ 26.7 µg/mL) in the test on Pseudomonas aeruginosa; 38.8 µM (≈ 21.3 µg/mL) against Proteus vulgaris; 48.5 µM (≈ 26.7 µg/mL) with Pichia norvegensis (setting [7]); 48.5 µM (≈ 26.7 µg/mL) in the test on Cyberlindnera jadinii; 24.3 µM (≈ 13.4 µg/mL) with Saccharomyces cerevisiae (setting [8]). Also, the results for the minimum inhibitory concentration (MIC) with Aspergillus flavus and in the test with Candida albicans (setting [9]) were 24.3 µM (≈ 13.4 µg/mL) and 48.5 µM (≈ 26.7 µg/mL), respectively.

On to `COc1cc(-c2nc3ccccc3n2CCCCCCn2c3ccccc3c3ccccc32)c2c(c1O)CN1CCc3cc4c(cc3C1C2)OCO4` (stereo unspecified), for which the MIC is 618 µM (≈ 427 µg/mL) in the test on Staphylococcus aureus [1] (setting [10]); 741 µM (≈ 512 µg/mL) in the test on Bacillus subtilis (setting [11]); 741.1 µM (≈ 512 µg/mL) against Micrococcus luteus; 618 µM (≈ 427 µg/mL) with Escherichia coli [3] (setting [12]); 617.6 µM (≈ 427 µg/mL) against Escherichia coli [4]; 741 µM (≈ 512 µg/mL) in the test on Pseudomonas aeruginosa (setting [13]). The minimum inhibitory concentration (MIC) against Proteus vulgaris worked out at 617.6 µM (≈ 427 µg/mL); in the test with Pichia norvegensis (setting [7]), 618 µM (≈ 427 µg/mL); in the test with Cyberlindnera jadinii (Williopsis jadinii, 24 h, read-out: MIC), 618 µM (≈ 427 µg/mL); in the test on Saccharomyces cerevisiae (setting [8]) it was 741 µM (≈ 512 µg/mL); with Aspergillus flavus it was 617.6 µM (≈ 427 µg/mL); in the test on Candida albicans (setting [9]), 247 µM (≈ 171 µg/mL).

On to `COc1cc(-c2nc3ccccc3n2Cc2cccc(F)c2)c2c(c1O)CN1CCc3cc4c(cc3C1C2)OCO4.Cl` (stereo unspecified), for which the MIC is 88.5 µM in the test with Bacillus subtilis; 70.8 µM in the test with Micrococcus luteus; 70.8 µM against Staphylococcus aureus [2]; 70.8 µM in the test with Escherichia coli [3]; 141.6 µM with Escherichia coli [4]; 212.4 µM against Pseudomonas aeruginosa. Also, the MIC in the test with Proteus vulgaris stood at 88.5 µM; in the test on Pichia norvegensis it was 70.8 µM; with Cyberlindnera jadinii, 106.2 µM; against Saccharomyces cerevisiae, 35.4 µM; in the test with Aspergillus flavus it was 88.5 µM; in the test on Candida albicans, 70.8 µM.

Consider `COc1cc(-c2nc3ccccc3n2Cc2ccc(F)cc2)c2c(c1O)CN1CCc3cc4c(cc3C1C2)OCO4` (stereo unspecified), for which the minimal inhibitory concentration (MIC) in the test with Bacillus subtilis is 20.1 µM (≈ 11 µg/mL); against Micrococcus luteus, 40.1 µM (≈ 22 µg/mL); in the test with Staphylococcus aureus [2] (setting [5]) it was 60.2 µM (≈ 33.1 µg/mL); against Escherichia coli [3] it was 25.1 µM (≈ 13.8 µg/mL); in the test on Escherichia coli [4] (setting [14]), 100 µM (≈ 55.1 µg/mL); in the test with Pseudomonas aeruginosa, 25.1 µM (≈ 13.8 µg/mL). The MIC in the test with Proteus vulgaris was 25.1 µM (≈ 13.8 µg/mL); against Pichia norvegensis it was 25.1 µM (≈ 13.8 µg/mL); with Cyberlindnera jadinii, 60.2 µM (≈ 33.1 µg/mL); in the test with Saccharomyces cerevisiae (setting [8]), 20.1 µM (≈ 11 µg/mL); against Aspergillus flavus it was 50.2 µM (≈ 27.6 µg/mL); against Candida albicans, 25.1 µM (≈ 13.8 µg/mL).

As to `O=C(N[C@H](CO)[C@H](O)c1ccc([N+](=O)[O-])cc1)C(Cl)Cl` [CHLORAMPHENICOL], the MIC in the test with Staphylococcus aureus [1] (setting [10]) stood at 41.3 µM (≈ 13.3 µg/mL); in the test with Bacillus subtilis (setting [11]), 82.5 µM (≈ 26.7 µg/mL); with Micrococcus luteus (Micrococcus luteus, NCTC 2665, 24 h, read-out: MIC), 20.7 µM (≈ 6.69 µg/mL); with Staphylococcus aureus [2] (setting [5]), 41.3 µM (≈ 13.3 µg/mL); in the test on Escherichia coli [3] (setting [12]), 82.5 µM (≈ 26.7 µg/mL); in the test with Escherichia coli [4] (setting [14]) it was 66 µM (≈ 21.3 µg/mL). Further, the MIC with Shigella dysenteriae (setting [6]) amounted to 99 µM (≈ 32 µg/mL); in the test on Pseudomonas aeruginosa (setting [13]), 99 µM (≈ 32 µg/mL); with Salmonella typhi (Salmonella enterica, 24 h, read-out: MIC) it was 82.5 µM (≈ 26.7 µg/mL); in the test on Proteus vulgaris (Proteus vulgaris, ATCC 13315, 24 h, read-out: MIC), 99 µM (≈ 32 µg/mL).

As for `COc1cc(-c2nc3ccccc3n2Cc2ccc(Cl)cc2)c2c(c1O)CN1CCc3cc4c(cc3C1C2)OCO4.Cl` (stereo unspecified), the MIC with Bacillus subtilis was found to be 134 µM; against Micrococcus luteus, 535.9 µM; with Staphylococcus aureus [2] it was 267.9 µM; with Escherichia coli [3] it was 535.9 µM; against Escherichia coli [4] it was 669.8 µM; in the test with Pseudomonas aeruginosa it was 535.9 µM. The MIC in the test with Salmonella typhi is 201 µM; against Proteus vulgaris, 535.9 µM; against Pichia norvegensis, 267.9 µM; against Cyberlindnera jadinii, 535.9 µM; with Saccharomyces cerevisiae, 803.8 µM; in the test with Aspergillus flavus, 669.8 µM. In the test with Candida albicans, the MIC is 401.9 µM.

`COc1cc(-c2nc3ccccc3n2Cc2ccccc2F)c2c(c1O)CN1CCc3cc4c(cc3C1C2)OCO4.Cl` (stereo unspecified): the MIC turned out to be 33.5 µM against Bacillus subtilis; 20.9 µM with Micrococcus luteus; 20.9 µM against Escherichia coli [3]; 20.9 µM in the test with Escherichia coli [4]; 50.2 µM in the test with Shigella dysenteriae; 67 µM with Pseudomonas aeruginosa. The MIC was 6.3 µM in the test on Salmonella typhi; 20.9 µM in the test with Proteus vulgaris; 10.5 µM in the test with Pichia norvegensis; 12.6 µM in the test on Cyberlindnera jadinii; 83.8 µM against Saccharomyces cerevisiae; 803.8 µM against Aspergillus flavus. In addition, the MIC against Candida albicans came out at 20.9 µM.

(Values after ChEMBL document CHEMBL4049410, “Novel benzimidazolyl tetrahydroprotoberberines: Design, synthesis, antimicrobial evaluation and multi-targeting exploration” (2017).)
